BB579 growth dn = growth inhibitors of yeast BB579 in restrictive medium, primary screen, yeast lifespan-shortening project, S. cerevisiae; OD615, 48 h; inhibition, % at 10 µM; 140,000 tested, 0.51% active; AID 804, 2007;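 active means inhibition above a set limit, 3 SD over the mean compound inhibition, cut at about 44% in these data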
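Test system: DeaD yeast strain BB579 / Buffer or medium: restrictive glucose-based CSMM-D medium / Doses: single 10 µM dose / Schedule: 4 h cell preincubation, 48 h compound exposure, 30 °C humidified / Technique: culture absorbance at 615 nm / Controls: amphotericin B positive control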
Yeast life ext = compounds extending yeast replicative lifespan, primary screen, S. cerevisiae, OD615; S. cerevisiae growth with nicotinamide; deaD strain in restrictive glucose medium; inhibition of the nicotinamide effect, % at 10 µM; 130,000 tested, 0.68% active; AID 775, 2007;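 active means inhibition above a set limit, placed 3 SD over the median of all compounds, cut at about 26% in these data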
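Buffer or medium: CSMM-D glucose medium, restrictive; test system: modified budding yeast, DeaD strain; compound: single dose 10 µM compound, 0.25% DMSO; schedule: culture preincubation 4 h, compound exposure 48 h, both 30 °C; detection: optical density (absorbance) at 615 nm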
PostGolgi yeast = phenotypic screen on post-Golgi transport, primary screen. post-Golgi transport phenotypic cell assay. 98,000 tested, 0.9% active. inhibition, % at 10 µM. AID 739, 2007;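 further: yeast cells grown in 1536-well plates; yeast grown about 18 h at 30C before absorbance read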
PostGolgi ctrl = growth inhibition of yeast control strain, primary screen, counter-screen for post-Golgi transport modulator project; efflux-deficient yeast background strain, growth absorbance A615, 16 h; inhibition, % at 10 µM; 98,000 tested, 5% active
Hits are given with their value; – = inactive; · = no result shown. Shown is part of a subset that was picked to be rich in hits. Unless noted, no stated cut-off is given here; in the data, active means inhibition above about 30%; inactive means the rest.

SMILES	BB579 growth dn	Yeast life ext	PostGolgi yeast	PostGolgi ctrl
Cc1ccc2[nH]c3c(N4CCc5ccccc5C4)ncnc3c2c1	–	–	–	43
C=C(C)CN(CC)C(=O)COc1ccc(S(=O)(=O)Nc2ccc(OC)cc2)cc1	–	108	–	–
CCNc1nc(NC(C)C)nc(N(C#N)CCOc2ccc(Cl)cc2Cl)n1	–	–	–	38.7
Cc1c(Cc2ccccc2)c(=O)oc2c(CN(C)C)c(O)c(Cl)cc12	–	–	–	–
CCCCn1c(=O)c(CCC(=O)OCC(=O)Nc2ccc(F)c(Cl)c2)nc2ccccc21	–	–	·	·
COc1ccc(NS(=O)(=O)c2ccc(OCC(=O)N3CCOCC3)cc2)cc1	–	–	–	–
O=C(CNS(=O)(=O)c1ccc(Br)s1)NCC1COc2ccccc2O1 (configuration not stated)	–	–	68	95
CSc1nc(NC(C)=O)nc(C)c1Br	–	·	·	·
COC(=O)C1=C(C)NC2=C(C(=O)CC(C)(C)C2)C1c1cnn(C)c1C (configuration not stated)	–	–	·	·
O=C(NC(=S)Nc1cccc(Cl)c1N1CCCCC1)c1cccs1	–	–	–	52
O=C(c1ccc(F)cc1)C(CN1CCOCC1)c1ccccc1 (configuration not stated)	–	–	–	55
COc1cc(Cl)c(C)cc1NC(=O)CNC(=O)Cn1cnc2ccccc2c1=O	–	–	–	–
CC(=O)[C@H]1[C@H](c2cccc(Cl)c2)C(C#N)(C#N)[C@@H]2c3ccccc3C=CN21	–	45	·	·
CCn1nc(C(=O)O)c(=O)c2cc3c(cc21)OCO3	–	–	·	·
CCCCc1nn(-c2cc(Cl)ccc2OC)c2c1C(=O)CC(C)(C)C2	–	–	–	32
CCn1c(=O)c(C(=O)NNS(=O)(=O)c2ccc(C)cc2)c(O)c2ccccc21	–	32	·	·
N#CC1=C2SCC(O)(c3ccccc3)N2C(=O)CC1c1ccccc1 (configuration not stated)	–	–	41.4	–
Cc1cc2c(N)cccc2nn1	–	–	–	–
CC1(C)CC(=O)c2cn3nc(C(F)(F)F)nc3nc2C1	–	–	–	–
CSc1ncc(Cl)c(C(=O)Nc2nnc(SC/C=C/c3ccccc3)s2)n1	–	–	–	–
COCCCn1c(SCc2ccccc2)nc2cc(OC)c(OC)cc2c1=N	–	–	–	–
Cc1ccc(S(=O)(=O)c2nnn3c2nc(Nc2cccc(C)c2)c2ccccc23)cc1	–	–	·	·
Cn1c(=O)c2c(nc(Br)n2CC(=O)c2cccs2)n(C)c1=O	–	36	–	–
Cc1cc(OCC(F)(F)C(F)(F)C(F)(F)C(F)F)nc(N)n1	–	–	–	–
CCN(CC)S(=O)(=O)c1ccc(Cc2ncc(C(F)(F)F)cc2Cl)s1	–	–	–	–
SMILES	BB579 growth dn	Yeast life ext	PostGolgi yeast	PostGolgi ctrl
CCCC(=O)CN1C(=O)C2(OCCO2)c2ccccc21	–	–	–	–
O=C(Nc1nc(N2C(=O)c3ccccc3C2=O)n(-c2ccccc2)n1)c1ccc(Cl)cc1	–	–	–	35
O=c1c2c(nc3n1CCCCC3)sc1c(O)c(Br)ccc12	–	–	–	54
Cc1cccc(CSCCNC(=O)COc2ccc(Cl)cc2)c1	–	–	·	·
CCOC(=O)/C=C/C(=O)Nc1ccccc1-c1ccccc1NC(=O)/C=C/C(=O)OCC	–	–	·	·
CCOC(=O)CC(=O)CSc1[nH]c(=O)cc(C)c1C#N	–	–	–	–
COc1ccccc1/C=C1/SC(=O)N(CCC(=O)Nc2ccc(S(=O)(=O)Nc3nccs3)cc2)C1=O	–	–	·	·
Brc1ccccc1-c1nnc2sc(-c3ccc4c(c3)OCCO4)nn12	–	–	–	60
O=C(COc1ccc(S(=O)(=O)NC2CCCCC2)cc1Cl)NCc1ccc2c(c1)OCO2	–	–	–	–
Nc1nc(NC(=O)c2ccc(Cl)cc2)nn1-c1ccccc1	–	–	·	·
Cc1cccc(NC(=O)Cn2c(=O)oc3ccccc32)c1	–	–	–	–
Cc1ccc(-c2noc(CCCN3C(=O)c4ccccc4C3=O)n2)cc1	–	–	–	31
Cc1sc2ncnc(SCC(=O)N3CCC(c4noc5ccc(F)cc45)CC3)c2c1C	–	–	82.5	91.1
Cc1ccc(-c2csc3ncnc(SCC(=O)NCc4ccc5c(c4)OCO5)c23)cc1	–	–	–	42.9
Cn1c(=O)n(CCc2ccccc2)c(=O)c2c1nc1n2CCCN1Cc1ccccc1	–	–	–	–
CCCCOC(=O)n1c(SCC(=O)N(CC)CC)nc2ccccc21	–	–	–	31
S=c1sc2c(N3CCN(Cc4ccccc4)CC3)ncnc2n1-c1ccccc1	–	–	–	–
COc1ccc(OC)c(-c2cc(C(=O)Nc3c(C)nn(Cc4ccc(Cl)cc4)c3C)no2)c1	–	–	–	33.5
O=C(COC(=O)c1ccc2[nH]c3c(c2c1)CCCC3)Nc1ccccc1	–	–	·	·
Cc1sc2nc(CN(Cc3cccs3)C(=O)NC3CCCCC3)[nH]c(=O)c2c1C	–	–	–	43
CCN(c1ccc(OCC(=O)OCC(=O)Nc2ccc(F)c(F)c2F)cc1)S(=O)(=O)c1ccccc1	–	–	·	·
O=C(COc1ccc(S(=O)(=O)NC2CCCCC2)cc1Cl)Nc1ccc2c(c1)OCO2	–	–	–	43
Cn1c(N2CCOCC2)nc2c1c(=O)n(Cc1ccc(Cl)c(Cl)c1)c(=O)n2C	–	–	–	40.2
O=C1CS/C(=C\[N+](=O)[O-])N1c1ccccc1	–	–	–	–
Cc1nc2sc3c(c2c(=O)o1)CCC3	–	–	–	–
SMILES	BB579 growth dn	Yeast life ext	PostGolgi yeast	PostGolgi ctrl
CC[n+]1c(/C=C2\C=C(C)CC(C)C2)sc2ccccc21 (configuration not stated)	–	27	–	–
COC(=O)c1sc(=S)n(-c2cc(F)ccc2F)c1N	–	–	–	–
O=C(O)CCc1nnc2n(Cc3ccc(F)cc3)c(=O)c3ccccc3n12	–	–	44	–
CC(C)NC(=O)c1ccc2c(c1)nnn2C	–	–	–	45
Cc1cc(Br)cc2c(C(=O)Nc3c(C)n(C)n(-c4ccccc4)c3=O)cc(-c3cccs3)nc12	–	–	–	38.9
COc1ccc(C)cc1S(=O)(=O)N(CC(=O)N1CCCC1)c1ccccc1	–	–	–	–
COc1ccc(N2C(=O)CSC2c2ccc3c(c2)OCO3)cc1 (configuration not stated)	–	–	–	–
O=C(Oc1ccc([N+](=O)[O-])cc1)c1cc(-c2ccccc2)nc2ccccc12	–	–	–	42
COc1ccc(C(=O)Nc2nnc(C(F)(F)F)s2)cc1	–	–	–	42
Cc1cccc(C(=O)N/N=C/c2ccc(OCC(=O)N3CCCCC3)cc2)c1	–	–	–	–
CC(=Nc1ccc2c(c1)nc(CO)n2C)C1=C(O)CC(C)(C)CC1=O	–	46	–	–
CC(C)Oc1ccc(CNCC2(O)CCOC(C)(C)C2)cc1 (configuration not stated)	–	–	–	–
O=C(CN(C(=O)c1ccc(Cl)cc1)C1CCCCC1)Nc1ccc(Cl)c([N+](=O)[O-])c1	–	–	·	·

Compound activity (PubChem BioAssay)
